The source made the active and inactive calls. The rule behind the calls is not given here.
Legend:
HL-60 [1] = test: Effect on human HL60 cells assessed as fold change in LILRA5 gene expression at 1.085 uM incubated for 6 hrs by microarray-based method; format: functional
Method in brief: (§1)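 HL60 cells were treated in triplicate with 1.085 µM or vehicle for 6 h. Total RNA was extracted with on-column DNase treatment and profiled on expression arrays.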

RS4-11 [2] = test: Induction of DNA damage in human RS4:11 cells assessed as accumulation of cells at G2 phase at 300 nM incubated for 18 hrs in presence of H2AX antibody by immunofluorescent staining based flow cytometric analysis relative to control; format: functional
Method in brief: (§2)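 RS4;11 cells treated with 300 nM or DMSO vehicle for 18 h, then pulsed with 10 μM BrdU for 1 h. Harvested cells immunostained for BrdU/PI (cell cycle), γH2AX (DNA damage) and PARP (apoptosis). Multicolor flow cytometry gated G1, sub-G2-like, G2/M and sub-G0/G1 populations.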

HL-60 [3] = test: Induction of apoptosis in human HL60 cells at 300 nM incubated for 18 hrs by Annexin V-FITC/propidium iodide staining-based flow cytometric analysis; format: functional, cell-based
Method in brief: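 CEM, HL60 or RS4;11 cells (5×10^5) treated with 300 nM or vehicle for 18 h. Stained with FITC-Annexin V in binding buffer for 15 min at 37 °C, then PI (5 μg/mL) for 3 min. Analyzed by flow cytometry.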

HL-60 [4] = test: Induction of cell cycle arrest in human HL60 cells assessed as accumulation of cells at S phase at EC50 incubated for 12 hrs by PI staining based flow cytometric analysis (reference value: 19.0%); format: functional
Tubulin (Homo sapiens) [5] = target: T1, Tubulin (Homo sapiens) (UniProt P68371+Q9H4B7+P0DPH7+P68366+Q13509+Q71U36+P04350+Q3ZCM7+P07437+P68363+Q9BQE3+Q6PEY2+Q13885+Q9BVA1+Q9BUF5); test: Inhibition of tubulin polymerization in human HL60 cells at 300 nM by Western blot analysis; format: cell-based; conditions: TDE = time-dependent effect
Method in brief: (§3)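 Leukemia cells (RS4;11, CEM, HL60) treated with 300 nM for 0, 15, 30, 60 and 360 min. Western blotting for β-tubulin and p53, with lamin B1 as loading control and chemiluminescent detection.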

HL-60 [6] = test: Effect on human HL60 cells assessed as increase in p53 protein expression at 300 nM incubated for 15 to 360 mins by Western blot analysis; format: functional, cell-based; method in brief: as §3
Tubulin (Homo sapiens) [7] = target: T1, Tubulin (Homo sapiens); test: Inhibition of tubulin polymerization in human RS4:11 cells at 300 nM by Western blot analysis; format: cell-based; conditions: TDE = time-dependent effect; method in brief: as §3
HL-60 [8] = test: Effect on human HL60 cells assessed as fold change in USP24 gene expression at 1.085 uM incubated for 6 hrs by microarray-based method; format: functional
HL-60 [9] = test: Effect on human HL60 cells assessed as fold change in SGOL1 gene expression at 1.085 uM incubated for 6 hrs by microarray-based method; format: functional; method in brief: as §1
HL-60 [10] = test: Effect on human HL60 cells assessed as fold change in HRH1 gene expression at 1.085 uM incubated for 6 hrs by microarray-based method; format: functional; method in brief: as §1
HL-60 [11] = test: Effect on human HL60 cells assessed as fold change in ARL17B gene expression at 1.085 uM incubated for 6 hrs by microarray-based method; format: functional; method in brief: as §1
Tubulin (Homo sapiens) [12] = target: T1, Tubulin (Homo sapiens); test: Induction of microtubule network depolymerization in human HeLa cells assessed as formation of abnormal chromosomal segregation at 500 nM incubated for 18 hrs by DAPI staining based fluorescence microscopic method; format: cell-based
Method in brief: (§4)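 HeLa cells (100,000/mL) cultured overnight on glass-bottom dishes, then exposed to 500 nM or 1 μM, or DMSO, for 18 h. Permeabilized (0.5% Triton X-100) and fixed (3.7% formaldehyde). Stained overnight at 4 °C with anti-β-tubulin, then Alexa Fluor 647 secondary for 1 h at room temperature, and DAPI 1 μg/mL for 10 min. Examined by fluorescence microscopy.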

HL-60 [13] = test: Effect on human HL60 cells assessed as fold change in GBP3 gene expression at 1.085 uM incubated for 6 hrs by microarray-based method; format: functional; method in brief: as §1
HL-60 [14] = test: Induction of cell cycle arrest in human HL60 cells assessed as accumulation of cells at G2/M phase at EC50 incubated for 18 hrs by PI staining based flow cytometric analysis (reference value: 23.0%); format: functional
RS4-11 [15] = test: Induction of DNA damage in human RS4:11 cells assessed as accumulation of cells at sub G2 phase at 300 nM incubated for 18 hrs in presence of H2AX antibody by immunofluorescent staining based flow cytometric analysis relative to control; format: functional; method in brief: as §2
HL-60 [16] = test: Effect on human HL60 cells assessed as fold change in CRADD gene expression at 1.085 uM incubated for 6 hrs by microarray-based method; format: functional; method in brief: as §1
Tubulin (Homo sapiens) [17] = target: T1, Tubulin (Homo sapiens); test: Induction of microtubule network depolymerization in human HeLa cells assessed as formation of condensed chromosomes at 500 nM incubated for 18 hrs by DAPI staining based fluorescence microscopic method; format: cell-based; method in brief: as §4
HL-60 [18] = test: Effect on human HL60 cells assessed as fold change in RAB39B gene expression at 1.085 uM incubated for 6 hrs by microarray-based method; format: functional; method in brief: as §1
Tubulin (Homo sapiens) [19] = target: T1, Tubulin (Homo sapiens); test: Inhibition of tubulin polymerization in human CEM cells at 300 nM by Western blot analysis; format: cell-based; conditions: TDE = time-dependent effect; method in brief: as §3
HL-60 [20] = test: Induction of differentiation in human HL60 cells assessed as increase in CD11b positive cells at EC50 to EC90 incubated for 24 hrs by 7-AAD staining-based flow cytometric analysis; format: functional, cell-based
Method in brief: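 Vitamin D3 at 100 nM and ATRA at 2 μM served as positive controls. Stained with APC anti-CD11b and PE anti-CD14 for 30 min at 4 °C, then 7-AAD.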

HL-60 [21] = test: Effect on human HL60 cells assessed as fold change in ARL17A gene expression at 1.085 uM incubated for 6 hrs by microarray-based method; format: functional; method in brief: as §1
HL-60 [22] = test: Effect on human HL60 cells assessed as fold change in ANKRD36 gene expression at 1.085 uM incubated for 6 hrs by microarray-based method; format: functional; method in brief: as §1
HL-60 [23] = test: Induction of cell cycle arrest in human HL60 cells assessed as accumulation of cells at S phase at EC50 incubated for 18 hrs by PI staining based flow cytometric analysis (reference value: 19.0%); format: functional
HL-60 [24] = test: Effect on human HL60 cells assessed as fold change in FOXJ2 gene expression at 1.085 uM incubated for 6 hrs by microarray-based method; format: functional; method in brief: as §1
RS4-11 [25] = test: Induction of cell cycle arrest in human RS4:11 cells assessed as increase in accumulation at G2/M phase at 300 nM incubated for 18 hrs by BrdU/propidium iodide staining based flow cytometric analysis; format: functional; method in brief: as §2
HL-60 [26] = test: Effect on human HL60 cells assessed as fold change in FBXO25 gene expression at 1.085 uM incubated for 6 hrs by microarray-based method; format: functional; method in brief: as §1
HL-60 [27] = test: Effect on human HL60 cells assessed as fold change in PHF20L1 gene expression at 1.085 uM incubated for 6 hrs by microarray-based method; format: functional; method in brief: as §1
RS4-11 [28] = test: Induction of apoptosis in human RS4:11 cells assessed as accumulation of cells at G2 phase at 300 nM incubated for 18 hrs in presence of PARP antibody by immunofluorescent staining based flow cytometric analysis relative to control; format: functional; method in brief: as §2
RS4-11 [29] = test: Induction of cell cycle arrest in human RS4:11 cells assessed as decrease in accumulation at G1 phase at 300 nM incubated for 18 hrs by BrdU/propidium iodide staining based flow cytometric analysis; format: functional; method in brief: as §2

Q: `COC(=O)c1[nH]c2cc(OC)ccc2c1-c1ccc(C(F)(F)F)cc1` was tested. Which “fold change (FC)” value (HL-60 [1]) did it give?
A: -1.64

Q: And the Activity (RS4-11 [2])?
A: 6.9%

Q: And the Activity (HL-60 [3])?
A: Active

Q: And the Activity (HL-60 [4])?
A: 19.1%

Q: And the inhibition (Tubulin (Homo sapiens) [5])?
A: Tde

Q: And the Activity (HL-60 [6])?
A: Active

Q: And the inhibition (Tubulin (Homo sapiens) [7])?
A: Tde

Q: And the “fold change (FC)” value (HL-60 [8])?
A: 1.74

Q: And the “fold change (FC)” value (HL-60 [9])?
A: 1.52

Q: And the “fold change (FC)” value (HL-60 [10])?
A: 1.51

Q: What about the “fold change (FC)” value (HL-60 [11]) of the same compound?
A: -1.5

Q: And the Activity (Tubulin (Homo sapiens) [12])?
A: Active

Q: And the “fold change (FC)” value (HL-60 [13])?
A: -1.62

Q: What about the Activity (HL-60 [14]) of the same compound?
A: 56.3%

Q: What about the Activity (RS4-11 [15]) of the same compound?
A: 2.3%

Q: What about the “fold change (FC)” value (HL-60 [16]) of the same compound?
A: 1.61

Q: What about the Activity (Tubulin (Homo sapiens) [17]) of the same compound?
A: Active

Q: What about the “fold change (FC)” value (HL-60 [18]) of the same compound?
A: -1.53

Q: What about the inhibition (Tubulin (Homo sapiens) [19]) of the same compound?
A: Tde

Q: What about the Activity (HL-60 [20]) of the same compound?
A: Active

Q: And the “fold change (FC)” value (HL-60 [21])?
A: -1.5

Q: And the “fold change (FC)” value (HL-60 [22])?
A: 1.54

Q: What about the Activity (HL-60 [23]) of the same compound?
A: 8.92%

Q: What about the “fold change (FC)” value (HL-60 [24]) of the same compound?
A: 1.62

Q: And the Activity (RS4-11 [25])?
A: Active

Q: And the “fold change (FC)” value (HL-60 [26])?
A: 1.71

Q: What about the “fold change (FC)” value (HL-60 [27]) of the same compound?
A: 1.56

Q: What about the Activity (RS4-11 [28]) of the same compound?
A: 1.5%

Q: What about the Activity (RS4-11 [29]) of the same compound?
A: Active
